Bioassay records (PubChem BioAssay)
KCNQ1 block: human KCNQ1 channel inhibition. P51787. CHO-K1 KCNQ1, FluxOR thallium flux fluorescence; active compounds read high. B-score at 10 µM. 310,000 tested, 1.3% active;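 active means compounds whose thallium flux B-score, printed positive for inhibition, exceeds three library SD while starting fluorescence stays within three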;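 further: channel opened by potassium depolarization with thallium stimulus after 20 min compound exposure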
Kir21 inh: inhibitors of mouse Kir2.1 inward-rectifier potassium channel; HEK293-Kir2.1, FluxOR thallium flux fluorescence; active compounds read low; B-score at 10 µM; 310,000 tested, 0.85% active;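 active means fluorescence ratio B-score at or below minus 3 SD of library scores, with starting-brightness B-score within 2 SD, cut at about -4.2 in these data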;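 further: channel flux triggered by added potassium and thallium sulfate stimulus; B-score of peak minus minimum fluorescence over baseline after thallium stimulus; more negative B-score means stronger Kir2.1 block with less thallium influx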
KCNQ1 pot: human KCNQ1 channel potentiation or activation | CHO-K1 KCNQ1, thallium flux FluxOR fluorescence; active compounds read high | B-score at 10 µM | 310,000 tested, 0.35% active;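 active means fluorescence ratio B-score, a plate-corrected score, at least three library SD, with initial intensity B-score within 5 SD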
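assay system = KCNQ1-transfected CHO-K1 cells | medium = assay buffer with matched DMSO | probe or stimulus = depolarizing K+/Tl+ stimulus, K2SO4 and Tl2SO4 each 12.5 mM in 5x stock | dosing = single dose | incubation = dye 90 min, compound 20 min, room temperature | detection = kinetic FluxOR fluorescence, 10 s baseline plus 110 s post-stimulus | evaluation = ratio B score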
KCNK3 block: human KCNK3 channel inhibition, primary screen. O14649. CHO-KCNK3 thallium flux, FluxOR fluorescence; active compounds read low. B-score at 10 µM. 340,000 tested, 0.84% active;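 active means B-score under library mean minus 4 SD, starting fluorescence ratio at most library mean plus 5 SD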;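 further: more negative B-score means stronger inhibition of thallium flux through KCNK3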
hERG protect: hERG (human) protection from proarrhythmic block. Q12809. CHO-hERG, FluxOR thallium flux, dofetilide IC70 present. activation (rescue from dofetilide block), less the hit threshold, % at 10 µM. 310,000 tested, 0.51% active;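 active means activation above the mean of controls blocked by dofetilide plus 5 SD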;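 further: thallium influx through hERG after potassium depolarization seen as dye fluorescence rise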
Target sequence (Q12809 whole entry, looked up): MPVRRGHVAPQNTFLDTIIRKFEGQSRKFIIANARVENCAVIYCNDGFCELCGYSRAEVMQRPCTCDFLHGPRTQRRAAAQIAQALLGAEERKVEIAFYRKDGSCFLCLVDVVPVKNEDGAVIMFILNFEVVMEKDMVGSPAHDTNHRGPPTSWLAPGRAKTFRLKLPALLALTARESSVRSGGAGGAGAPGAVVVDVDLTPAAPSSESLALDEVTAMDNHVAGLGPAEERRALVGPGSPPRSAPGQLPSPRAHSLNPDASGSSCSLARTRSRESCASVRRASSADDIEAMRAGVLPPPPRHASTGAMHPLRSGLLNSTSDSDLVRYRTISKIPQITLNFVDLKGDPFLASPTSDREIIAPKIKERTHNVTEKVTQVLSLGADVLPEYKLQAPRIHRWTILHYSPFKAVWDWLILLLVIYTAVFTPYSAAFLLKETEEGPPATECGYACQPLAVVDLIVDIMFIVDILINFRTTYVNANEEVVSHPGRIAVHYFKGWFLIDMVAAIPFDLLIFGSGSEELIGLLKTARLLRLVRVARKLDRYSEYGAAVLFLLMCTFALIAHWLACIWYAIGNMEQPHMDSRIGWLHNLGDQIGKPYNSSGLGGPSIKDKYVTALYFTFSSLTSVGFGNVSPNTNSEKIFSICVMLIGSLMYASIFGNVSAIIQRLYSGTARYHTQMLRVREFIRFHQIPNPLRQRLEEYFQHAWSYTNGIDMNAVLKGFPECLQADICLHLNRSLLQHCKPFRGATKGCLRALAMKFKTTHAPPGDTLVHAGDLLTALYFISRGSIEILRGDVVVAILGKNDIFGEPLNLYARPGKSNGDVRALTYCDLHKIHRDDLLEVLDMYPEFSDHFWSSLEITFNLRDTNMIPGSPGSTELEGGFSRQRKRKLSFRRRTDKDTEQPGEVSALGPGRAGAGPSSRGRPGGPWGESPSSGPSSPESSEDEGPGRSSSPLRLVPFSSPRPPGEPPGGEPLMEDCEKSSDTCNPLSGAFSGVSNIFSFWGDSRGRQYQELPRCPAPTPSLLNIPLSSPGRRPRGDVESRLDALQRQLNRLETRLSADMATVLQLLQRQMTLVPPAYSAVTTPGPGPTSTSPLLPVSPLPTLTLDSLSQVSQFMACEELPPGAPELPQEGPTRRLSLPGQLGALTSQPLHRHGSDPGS
KCNK9 block: blocks the human KCNK9 two-pore domain potassium channel; B-score at 10 µM; HEK293 KCNK9, FluxOR thallium flux fluorescence; active compounds read low; Q9NPC2; 310,000 tested, 1.2% active; AID 488922;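 active means ratio B-score over 3 SD below the library mean, with starting fluorescence within 5 SD of its mean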;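 further: negative B-score means less thallium flux so channel inhibition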
Starred values were filed as active, the others as inactive; i = inactive; · = no result shown. Hits are enriched below; roughly 3.8% of the tested compounds scored in any of these assays.

SMILES | KCNQ1 block | Kir21 inh | KCNQ1 pot | KCNK3 block | hERG protect | KCNK9 block
Cc1cc(C)n(C(C)Sc2ccccc2)n1 (stereo not given) | i | -1.8 | i | i | -3 | i
COc1ccc(C(CNC(=O)Cc2ccccc2F)N2CCCCC2)cc1 (stereo not given) | i | -1.8 | i | i | 6.3* | i
CCn1cc(CN2CCC(n3nccc3NC(=O)c3ccccc3C)CC2)cn1 | i | 0.63 | i | i | -12 | i
CC(=O)N[C@H]1[C@H](OC2CCCCC2)O[C@H](COC(C)=O)[C@@H](OC(C)=O)[C@@H]1OC(C)=O | i | 0.17 | 8* | i | -2 | i
Cc1ccc(N2CC(C(=O)NCCS(=O)(=O)N3CCN(c4ccccc4)CC3)CC2=O)cc1C (stereo not given) | i | 0.87 | i | i | -6 | i
CCN(CC(=O)Nc1c(F)cccc1F)C(=O)c1cc(-c2cccs2)nn1-c1ccccc1 | i | -0.42 | i | i | -14 | i
Clc1ccc(CSc2nnnn2-c2ccc3c(c2)OCO3)c(Cl)c1 | i | -0.48 | i | i | -8 | -7*
COc1ccc(C(=O)CC(=O)C(=O)Nc2ccccc2C(F)(F)F)cc1 | i | 0.4 | 12* | i | 7.8* | i
CCc1cc(C(=O)N2CCN(S(=O)(=O)c3ccccc3F)CC2)sc1C | · | · | · | i | · | ·
OCCCc1nc2n(n1)C(c1ccccc1Cl)C=C(c1cccs1)N2 (stereo not given) | i | -2.5 | i | -10* | -17 | i
Cc1cccc(CN2CCCC(C(=O)c3ccc4c5c(cccc35)CC4)C2)n1 (stereo not given) | i | -4.2* | i | i | -19 | i
O=C(NC(=S)Nc1ccc(N2CCCCC2)c(Cl)c1)c1cccs1 | i | -0.81 | 65* | i | 13* | i
Nc1nc(CSc2nnnn2-c2ccccc2)nc(N2CCCc3ccccc32)n1 | · | · | · | -10* | · | ·
CC(C)(C)OC(=O)COc1cc(OCC(=O)OC(C)(C)C)c2c(=O)cc(-c3ccccc3)oc2c1 | · | · | · | -9.1* | · | ·
COc1ccc(N=Nc2nc(-c3ccccc3)c(-c3ccccc3)[nH]2)cc1 | 6* | -0.02 | i | i | -6 | i
COc1ccc(COC(=O)c2cccc(S(=O)(=O)N3CCN(C(C)=O)CC3)c2)cc1 | i | -0.76 | i | i | -9 | i
CC(C)CC(C(=O)NC1CCCCC1)N(Cc1cccs1)C(=O)c1snc(C(N)=O)c1N (stereo not given) | 8* | 0.55 | i | i | -21 | i
CC(C)(CO)NCc1ccccc1OCC(=O)Nc1ccccc1 | i | -0.12 | i | i | -1 | i
Cc1nc2c(C(=O)NCCC(C)C)c[nH]n2c(=O)c1Cc1ccccc1F | 6* | 2.6 | i | i | -10 | i
CSC(=S)N/N=C/c1ccc(Br)cc1 | i | 0.26 | 41* | i | 19* | i
COc1cccc(OCc2cc(C(=O)NCCc3cccc(C)n3)no2)c1 | i | 0.22 | i | i | -6 | i
O=C(NC1CC2CCCC(C1)N2C(=O)Nc1ccc(Cl)c(C(F)(F)F)c1)C1CC1 (stereo not given) | i | 1.3 | i | i | -14 | i
COc1ccc(C(=O)NCC(=O)OCC(=O)NCc2ccc3c(c2)OCO3)cc1 | · | · | · | i | · | ·
COc1ccc(CNc2cccnc2)c(OC)c1OC | · | · | · | i | · | ·
O=C(NCc1cccs1)C1CCC(=O)N(Cc2cccc(C(F)(F)F)c2)C1 (stereo not given) | i | 0.27 | i | i | -4 | i
SMILES | KCNQ1 block | Kir21 inh | KCNQ1 pot | KCNK3 block | hERG protect | KCNK9 block
Cc1ccc(C(C)C)cc1NC(=O)Nc1ccc([N+](=O)[O-])cc1 | 7* | -0.02 | i | i | -8 | i
CCN1CCN(CCNC(=O)CCCn2nc(C)c3c(C)n(-c4ccc(C)cc4)nc3c2=O)CC1 | i | -1.9 | i | i | 1 | i
CCOc1ccc(OCCOCCOc2c(Cl)cccc2Cl)cc1 | i | 0.95 | i | i | -13 | i
O=C(CCl)Nc1cn(-c2ccccc2)nc1-c1ccc(F)cc1 | i | 0.09 | i | i | -6 | i
COc1cccc(C(=O)NC2CCCN(C3Cc4ccccc4C3)C2)c1OC (stereo not given) | i | -0.3 | i | i | -11 | i
O=S(=O)(NCc1csc(-c2ccccc2)n1)c1ccc(Cl)s1 | i | -4.6* | i | i | -13 | i
COc1ccc2oc(C(=O)OCC(=O)N3CCCC3=O)c(C)c2c1 | i | 0.1 | i | i | -8 | i
CCCCCCOc1ccc(NC(=O)CC2C(=O)N(CC)C(=S)N2Cc2ccco2)cc1 (stereo not given) | 9* | 2 | i | i | -24 | i
O=C(Nc1csnn1)c1csnn1 | i | -0.27 | i | i | -8 | i
CCN1C(=O)/C(=C2\SC(=S)N(NC(=O)c3ccccc3O)C2=O)c2ccccc21 | 10* | 1.1 | i | i | -26 | i
COc1ccc(-c2cc(C(=O)N3CCN(c4ncccn4)CC3)c3ccccc3n2)cc1OC | · | · | · | i | · | ·
O=C1CCSc2ccc(Cl)cc2N1Cc1ccc(Cl)cc1 | i | -2.2 | i | i | -11 | -7.6*
COc1ccc(-c2cc(C(=O)OCC(=O)c3ccc(C)c([N+](=O)[O-])c3)c3ccccc3n2)cc1 | i | 0.49 | i | i | -1 | i
CCOC(=O)C1=NN(C(=O)c2ccc(OC)cc2)C(O)(c2ccc(Cl)cc2)C1 (stereo not given) | i | 1 | 56* | i | 40* | i
O=C(NCc1cc2ccccc2[nH]1)C1CCC(=O)N(CCCN2CCCC2=O)C1 (stereo not given) | i | -0.52 | i | i | -2 | i
CSc1ccc(OC2CCN(Cc3ccccc3)CC2)cc1 | i | -20* | i | i | -17 | i
Nc1ncnc2c1ncn2[C@@H]1O[C@H](CNC(=O)[C@@H]2CCC(=O)N2)[C@@H](O)[C@H]1O | · | · | · | i | · | ·
Nc1nc(-c2ccccn2)nc(N)c1Cc1ccc(Cl)cc1Cl | i | 0.41 | 9* | i | -12 | i
Cc1cccc(NC(=O)c2cc(S(=O)(=O)N3CCCCC3)ccc2Cl)n1 | · | · | · | i | · | ·
O=c1[nH]c(C(Cl)(Cl)Cl)nc2ccc3ccccc3c12 | i | 0.06 | 25* | i | 5.1* | i
O=C(Nc1ccccc1)N1CCN(c2cccc(C(F)(F)F)c2)CC1 | i | -0.25 | i | i | -9 | -7.4*
COc1ccc(-c2nn(-c3ccccc3)cc2/C=C/C(=O)N2CCN(c3ccccn3)CC2)cc1 | 6* | 0.67 | i | i | -33 | i
